How the values were obtained:
[1] = Percent increase in life span of test animals compared to untreated tumor-bearing control group A animals at a dose of 200 mg/kg; assay type: functional; settings: Mus musculus
[2] = Toxicity day survivors expressed as number of animals that survived to day five/ number of test animals under control group A at a dose of 25 mg/kg; 6 survived out of 6; assay type: functional, Mus musculus
[3] = Antileukemic activity against Murine P388 lymphocytic leukemia, body weight difference of the test animals compared to control group A animals at a dose of 100 mg/kg; assay type: functional, Mus musculus; design: unit not given here
In short: (§1)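 CD2F1 mice implanted intraperitoneally with ascitic fluid carrying ca. 1×10^6 P388 cells, under the NCI protocol. Dosing was intraperitoneal, starting 24 h after inoculation, then every 24 h for five doses in total. The body weight difference of treated mice is taken against untreated controls. Toxicity day survivors are the mice alive at day five out of those tested.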

[4] = Antileukemic activity against Murine P388 lymphocytic leukemia, body weight difference of the test animals compared to control group A animals at a dose of 200 mg/kg; assay type: functional, Mus musculus; in short: as §1
[5] = Toxicity day survivors expressed as number of animals that survived to day five/ number of test animals under control group A at a dose of 100 mg/kg; 6 survived out of 6; assay type: functional, Mus musculus
[6] = Toxicity day survivors expressed as number of animals that survived to day five/ number of test animals under control group A at a dose of 50 mg/kg; 6 survived out of 6; assay type: functional, Mus musculus
[7] = Antileukemic activity against Murine P388 lymphocytic leukemia, body weight difference of the test animals compared to control group A animals at a dose of 50 mg/kg; assay type: functional, Mus musculus; design: unit not given here; in short: as §1
[8] = Antileukemic activity against Murine P388 lymphocytic leukemia, body weight difference of the test animals compared to control group A animals at a dose of 400 mg/kg; assay type: functional, Mus musculus; in short: as §1
[9] = Toxicity day survivors expressed as number of animals that survived to day five/ number of test animals under control group A at a dose of 200 mg/kg; 6 survived out of 6; assay type: functional, Mus musculus
[10] = Antileukemic activity against Murine P388 lymphocytic leukemia, body weight difference of the test animals compared to control group A animals at a dose of 25 mg/kg; assay type: functional, Mus musculus; design: unit not given here; in short: as §1
[11] = Toxicity day survivors expressed as number of animals that survived to day five/ number of test animals under control group A at a dose of 400 mg/kg; 3 survived out of 6; assay type: functional, Mus musculus
[12] = Antileukemic activity against Murine P388 lymphocytic leukemia, body weight difference of the test animals compared to control group B animals at a dose of 100 mg/kg; assay type: functional, Mus musculus; design: unit not given here; in short: as §1
[13] = Antileukemic activity against Murine P388 lymphocytic leukemia, body weight difference of the test animals compared to control group B animals at a dose of 25 mg/kg; assay type: functional, Mus musculus; design: unit not given here; in short: as §1
[14] = system: P388; test: Log cell population relative to cell population at the beginning of treatment compared to control group B at a dose of 12.5 mg/kg; assay type: functional, Mus musculus
[15] = system: P388; test: Log cell population relative to cell population at the beginning of treatment compared to control group Bat a dose of 50 mg/kg; assay type: functional, Mus musculus
[16] = Toxicity day survivors expressed as number of animals that survived to day five/ number of test animals under control group B at a dose of 50 mg/kg; 5 survived out of 6; assay type: functional, Mus musculus
[17] = Antileukemic activity against Murine P388 lymphocytic leukemia, body weight difference of the test animals compared to control group B animals at a dose of 12.5 mg/kg; assay type: functional, Mus musculus; design: unit not given here; in short: as §1
[18] = Percent increase in life span of test animals compared to untreated tumor-bearing control group B animals at a dose of 25 mg/kg; assay type: functional; settings: Mus musculus
[19] = Toxicity day survivors expressed as number of animals that survived to day five/ number of test animals under control group B at a dose of 25 mg/kg; 5 survived out of 6; assay type: functional, Mus musculus
[20] = Toxicity day survivors expressed as number of animals that survived to day five/ number of test animals under control group B at a dose of 100 mg/kg; 1 survived out of 6; assay type: functional, Mus musculus
[21] = Percent increase in life span of test animals compared to untreated tumor-bearing control group B animals at a dose of 12.5 mg/kg; assay type: functional; settings: Mus musculus
[22] = Antileukemic activity against Murine P388 lymphocytic leukemia, body weight difference of the test animals compared to control group B animals at a dose of 50 mg/kg; assay type: functional, Mus musculus; design: unit not given here; in short: as §1
[23] = system: P388; test: Log cell population relative to cell population at the beginning of treatment compared to control group B at a dose of 25 mg/kg; assay type: functional, Mus musculus
[24] = Percent increase in life span of test animals compared to untreated tumor-bearing control group B animals at a dose of 50 mg/kg; assay type: functional; settings: Mus musculus
[25] = Toxicity day survivors expressed as number of animals that survived to day five/ number of test animals under control group B at a dose of 12.5 mg/kg; […] out of 6; assay type: functional, Mus musculus
[26] = Percent increase in life span of test animals compared to untreated tumor-bearing control group C animals at a dose of 50 mg/kg; assay type: functional; settings: Mus musculus
[27] = Toxicity day survivors expressed as number of animals that survived to day five/ number of test animals under control group C at a dose of 100 mg/kg; 6 survived out of 6; assay type: functional, Mus musculus
[28] = Antileukemic activity against Murine P388 lymphocytic leukemia, body weight difference of the test animals compared to control group C animals at a dose of 50 mg/kg; assay type: functional, Mus musculus; design: unit not given here; in short: as §1
[29] = system: P388; test: Log cell population relative to cell population at the beginning of treatment compared to control group C at a dose of 100 mg/kg; assay type: functional, Mus musculus
[30] = Toxicity day survivors expressed as number of animals that survived to day five/ number of test animals under control group C at a dose of 25 mg/kg; 6 survived out of 6; assay type: functional, Mus musculus
[31] = system: P388; test: Log cell population relative to cell population at the beginning of treatment compared to control group C at a dose of 50 mg/kg; assay type: functional, Mus musculus
[32] = Percent increase in life span of test animals compared to untreated tumor-bearing control group C animals at a dose of 25 mg/kg; assay type: functional; settings: Mus musculus
[33] = Percent increase in life span of test animals compared to untreated tumor-bearing control group C animals at a dose of 100 mg/kg; assay type: functional; settings: Mus musculus
[34] = Antileukemic activity against Murine P388 lymphocytic leukemia, body weight difference of the test animals compared to control group C animals at a dose of 100 mg/kg; assay type: functional, Mus musculus; design: unit not given here; in short: as §1
[35] = system: P388; test: Log cell population relative to cell population at the beginning of treatment compared to control group C at a dose of 25 mg/kg; assay type: functional, Mus musculus
[36] = Antileukemic activity against Murine P388 lymphocytic leukemia, body weight difference of the test animals compared to control group C animals at a dose of 25 mg/kg; assay type: functional, Mus musculus; in short: as §1
[37] = Toxicity day survivors expressed as number of animals that survived to day five/ number of test animals under control group C at a dose of 200 mg/kg; 6 survived out of 6; assay type: functional, Mus musculus
[38] = Antileukemic activity against Murine P388 lymphocytic leukemia, body weight difference of the test animals compared to control group C animals at a dose of 200 mg/kg; assay type: functional, Mus musculus; in short: as §1
[39] = Antileukemic activity against Murine P388 lymphocytic leukemia and toxicity day survivors expressed as number of animals that survived to day five/ number of test animals under control group C at a dose of 50 mg/kg; 6 survived out of 6; assay type: functional, Mus musculus
[40] = Antileukemic activity against Murine P388 lymphocytic leukemia, body weight difference of the test animals compared to control group A animals at a dose of 12.5 mg/kg; assay type: functional, Mus musculus; in short: as §1
[41] = Percent increase in life span of test animals compared to untreated tumor-bearing control group A animals at a dose of 12.5 mg/kg; assay type: functional; settings: Mus musculus
[42] = system: P388; test: Log cell population relative to cell population at the beginning of treatment compared to control group A at a dose of 12.5 mg/kg; assay type: functional, Mus musculus
[43] = Antileukemic activity against Murine P388 lymphocytic leukemia, body weight difference of the test animals compared to control group A animals at a dose of 6.25 mg/kg; assay type: functional, Mus musculus; in short: as §1
[44] = Toxicity day survivors expressed as number of animals that survived to day five/ number of test animals under control group A at a dose of 6.25 mg/kg; assay type: functional, Mus musculus
[45] = Toxicity day survivors expressed as number of animals that survived to day five/ number of test animals under control group A at a dose of 50 mg/kg; 5 survived out of 6; assay type: functional, Mus musculus
[46] = Percent increase in life span of test animals compared to untreated tumor-bearing control group A animals at a dose of 6.25 mg/kg; assay type: functional; settings: Mus musculus
[47] = Toxicity day survivors expressed as number of animals that survived to day five/ number of test animals under control group A at a dose of 12.5 mg/kg; 6 survived out of 6; assay type: functional, Mus musculus
[48] = system: P388; test: Log cell population relative to cell population at the beginning of treatment compared to control group A at a dose of 25 mg/kg; assay type: functional, Mus musculus
[49] = Percent increase in life span of test animals compared to untreated tumor-bearing control group A animals at a dose of 25 mg/kg; assay type: functional; settings: Mus musculus
[50] = system: P388; test: Log cell population relative to cell population at the beginning of treatment compared to control group A at a dose of 6.25 mg/kg; assay type: functional, Mus musculus
[51] = Toxicity day survivors expressed as number of animals that survived to day five/ number of test animals under control group A at a dose of 100 mg/kg; 3 survived out of 6; assay type: functional, Mus musculus

## CC(C)NC(=O)OCc1c(COC(=O)NC(C)C)c(-c2ccc(Cl)c(Cl)c2)n2c1C[S+]([O-])C2 (stereo unspecified)
[1]
  ILS at 200 mg/kg: -11%
[2]
  TDS: 6
[3]
  BWD: -2.9
[4]
  BWD: -3.1
[5]
  TDS: 6
[6]
  TDS: 6
[7]
  BWD: -1.9
[8]
  BWD: -3.4
[9]
  TDS: 6
[10]
  BWD: -0.9
[11]
  TDS: 3

## CC(C)NC(=O)OCc1cn2c(c1COC(=O)NC(C)C)CCC2
[12]
  BWD: -3.6
[13]
  BWD: -4.5
[14]
  KE: -1.23
[15]
  KE: -0.69
[16]
  TDS: 5
[17]
  BWD: -0.9
[18]
  ILS at 25 mg/kg: 28%
[19]
  TDS: 5
[20]
  TDS: 1
[21]
  ILS at 12.5 mg/kg: 20%
[22]
  BWD: -4.4
[23]
  KE: -0.46
[24]
  ILS at 50 mg/kg: 26%
[25]
  TDS: 5

## CNC(=O)OCc1c(COC(=O)NC)c2n(c1C)CS(=O)(=O)C2
[26]
  ILS at 50 mg/kg: 40%
[27]
  TDS: 6
[28]
  BWD: 0.6
[29]
  KE: 0.33
[30]
  TDS: 6
[31]
  KE: 0.03
[32]
  ILS at 25 mg/kg: 22%
[33]
  ILS at 100 mg/kg: 104%
[34]
  BWD: -2.5
[35]
  KE: -0.05
[36]
  BWD: 0.3
[37]
  TDS: 6
[38]
  BWD: -2.1
[39]
  TDS: 6

## Cc1c(COC(=O)NC(C)C)c(COC(=O)NC(C)C)c2n1CSC2
[40]
  BWD: -1.9
[41]
  ILS at 12.5 mg/kg: 42%
[42]
  KE: 0.4
[43]
  BWD: -1.3
[44]
  TDS: 6
[45]
  TDS: 5
[46]
  ILS at 6.25 mg/kg: 54%
[2]
  TDS: 6
[3]
  BWD: -4.9
[47]
  TDS: 6
[48]
  KE: 2.61
[7]
  BWD: -3.5
[49]
  ILS at 25 mg/kg: 73%
[50]
  KE: 1.27
[51]
  TDS: 3
[9]
  TDS: 0
[10]
  BWD: 1.9
